Several values for one entry are separate records, joined by “and”; a condition that tells them apart may be missing. Equal values may be shown once. Entries after “also recorded” stand apart in the source; their conditions may differ.

This is an account of results in publication PMC4860949 (Bioorganic & medicinal chemistry, 2016).

Series [1] concerns Dd2 drug-resistant strain of P. falciparum. Kind of series: Antimalarial bioassay: 72 h in vitro parasite growth assay, SYBR Green I. Type of series: cell-based, Plasmodium falciparum. The following applies: for Antiplasmodial activity (in words): Dd2 drug-resistant strain of P. falciparum; for Concentration at which compound was inactive in antimalarial assay: Dd2 strain, inactive at this (highest tested) dose. The procedure, abridged:
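Ring-stage Dd2 cultures (1% hematocrit, 1% parasitaemia) were grown for 72 h with increasing test compound concentrations at 37 °C in a humidified chamber under low oxygen (5.06% CO2, 4.99% O2, 89.95% N2). Viability was measured by SYBR Green I DNA quantitation. IC50 came from nonlinear regression as the mean of three independent determinations in duplicate, ± S.E.M. Artemisinin served as positive control.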

The test system of series [2] is HEK293 (Human Embryonic Kidney) cells. The series can be described thus: In vitro cytotoxicity against HEK293 cells. The following applies: 24 h. Type of series: cell-based.
Series [3] deals with 3D7 strain of P. falciparum. As to conditions: chloroquine-sensitive strain; cited from earlier work.

`CCCCCC(=O)c1c(O)cc(O)c2c1OC1=C(C(=O)C(C)(C)C(=O)C1(C)C)C2CC(C)C` (racemic) [Compound 1, (±)-4,9-dihydro-6,8-dihydroxy-2,2,4,4-tetramethyl-5-hexanoyl-9-isobutyl-1H-xanthene-1,3(2H)-dione]: the “Antiplasmodial activity (in words)” value in series [1] is “strong antiplasmodial activity; also recorded: strong antimalarial activity”. The “Concentration up to which no inhibition/toxicity to HEK cells was detected” value in series [2] came to 3.125 µM.

`CC(C)=CCCC1=CCC2(C(=O)C(C)(C)C(=O)C(C)(C)C2=O)C(CC(C)C)C1` (racemic) [Compound 2, (±)-2,2,4,4-tetramethyl-11-isobutyl-9-(4-methyl-3-penten-1-yl)-spiro[5.5]undec-8-ene-1,3,5-trione]: in series [1], the “Antiplasmodial activity (in words)” value was “moderate antiplasmodial activity”. Moreover, the “Concentration up to which no inhibition/toxicity to HEK cells was detected” value in series [2] is on record as 100 µM.

Take `C=C(C)[C@@H]1CC[C@]2(C(=O)O)CC[C@]3(C)[C@H](CC[C@@H]4[C@@]5(C)CC[C@H](O)C(C)(C)[C@@H]5CC[C@]43C)[C@@H]12` [Compound 3, betulinic acid]: the “Antiplasmodial activity (in words)” value in series [1] (listed as Betulinic acid (3)) was “moderate inhibitory effect”. Further, the “Inhibition of 3D7 strain of P. falciparum (in words)” value in series [3] is reported as “inhibit”.

With `C[C@H]1[C@H](C)CC[C@]2(C(=O)O)CC[C@]3(C)C(=CC[C@@H]4[C@@]5(C)CC[C@H](O)C(C)(C)[C@@H]5CC[C@]43C)[C@H]12` [Compound 5, ursolic acid], in series [1], the “Antiplasmodial activity (in words)” value is “inactive” and the “Concentration at which compound was inactive in antimalarial assay” value is on record as 40 µM.

As to `CCCCCC(=O)c1c(O)cc(O)cc1O` [Compound 6, 1-(2,4,6-trihydroxyphenyl)-1-hexanone], in series [1], the “Antiplasmodial activity (in words)” value is “inactive”; the “Concentration at which compound was inactive in antimalarial assay” value was 90 µM and 80 µM.
